The source of these data is PubChem BioAssay AID504837 (Johns Hopkins Ion Channel Center, 2011).

pIC50: −log10 of the molar value. “And” between values parts separate entries of the source, which are not always exact repeats. Equal entries are not always repeated. The source made the active and inactive calls.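 The calls were made as follows: active = lowers KCNQ2 potassium channel current at one or more tested doses and a dose response curve can be fitted; inactive = no current drop at any dose, or no curve.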

Sequence of Potassium voltage-gated channel subfamily KQT member 2 (Rattus norvegicus) (O88943 whole entry, looked up): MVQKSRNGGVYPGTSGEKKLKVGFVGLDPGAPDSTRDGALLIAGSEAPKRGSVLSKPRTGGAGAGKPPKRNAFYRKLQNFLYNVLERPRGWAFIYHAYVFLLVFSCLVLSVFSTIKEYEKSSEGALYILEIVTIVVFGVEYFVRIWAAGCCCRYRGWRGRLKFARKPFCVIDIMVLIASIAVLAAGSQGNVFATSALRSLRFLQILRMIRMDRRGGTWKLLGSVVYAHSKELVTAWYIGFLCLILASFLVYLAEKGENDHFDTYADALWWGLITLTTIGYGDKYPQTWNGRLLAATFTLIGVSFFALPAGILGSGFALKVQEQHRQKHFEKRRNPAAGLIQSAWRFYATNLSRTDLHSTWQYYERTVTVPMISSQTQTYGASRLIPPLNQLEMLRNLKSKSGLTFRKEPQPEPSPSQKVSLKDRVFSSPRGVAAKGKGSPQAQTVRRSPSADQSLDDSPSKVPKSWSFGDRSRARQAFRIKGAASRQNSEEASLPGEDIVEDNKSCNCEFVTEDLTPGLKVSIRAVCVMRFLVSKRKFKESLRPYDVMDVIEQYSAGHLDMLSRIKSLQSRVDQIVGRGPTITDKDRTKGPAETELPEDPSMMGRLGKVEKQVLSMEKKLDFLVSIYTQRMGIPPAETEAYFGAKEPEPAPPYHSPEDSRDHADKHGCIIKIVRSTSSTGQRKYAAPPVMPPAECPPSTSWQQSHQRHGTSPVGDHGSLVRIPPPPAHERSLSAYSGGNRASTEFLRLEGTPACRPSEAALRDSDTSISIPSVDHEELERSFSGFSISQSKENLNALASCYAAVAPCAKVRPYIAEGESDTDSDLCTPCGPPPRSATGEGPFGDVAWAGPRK

For the first test, the target named is Potassium voltage-gated channel subfamily KQT member 2 (Rattus norvegicus) (UniProt O88943). The test is described as follows: blockers of rat KCNQ2 potassium current – automated electrophysiology, CHO cells, orthogonal assay for KCNQ2 inhibitor project, SAR follow-up (AID 504837). To be noted: automated patch clamp current. The essentials:
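Material: KCNQ2-expressing CHO cells; Probe or stimulus: 2,000 ms depolarization to +40 mV from -90 mV; Dosing: multiple compound concentrations; Measured by: automated perforated-patch clamp (amphotericin B), steady-state current at +40 mV; Measure: percent change in steady-state KCNQ2 current, post- versus pre-compound; Repeats: four replicates per concentration.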
In the case of `O=C(NC[C@H](c1cccs1)N1CCOCC1)C12CC3CC(CC(C3)C1)C2`, the pIC50 is 5.07.
As for `O=C(NCC(c1cccs1)N1CCOCC1)C1COc2ccc(Cl)cc2C1` (configuration not stated), the pIC50 is 5.49.
The same measure, in the same setting: the result for `O=C(CC1CCCCC1)NCC(c1cccs1)N1CCOCC1` (configuration not stated) reads 5.76.
Regarding `O=C(NCC(c1cccs1)N1CCOCC1)C1CCCCC1` (configuration not stated), the pIC50 was 5.53.
Still for that read-out and setting: the result for `CC1Oc2ccccc2OC1C(=O)NCC(c1cccs1)N1CCOCC1` (configuration not stated) reads 5.08; that for `O=C(NC[C@@H](c1cccs1)N1CCOCC1)C12CC3CC(CC(C3)C1)C2`, 6.85.
As to `Cc1ccc(OCCC(=O)NCC(c2cccs2)N2CCOCC2)cc1` (configuration not stated), the pIC50 is 5.05.
Consider `O=C(NCC(c1ccco1)N1CCOCC1)C(c1ccccc1)c1ccccc1` (configuration not stated), for which the pIC50 was 5.92.
On to `O=C(NCC(c1cccs1)N1CCOCC1)C12CC3CC(CC(C3)C1)C2` (configuration not stated), for which the pIC50 is 6.04 and 6.36.
Take `CC1(C(=O)NCC(c2cccs2)N2CCOCC2)CC1(Cl)Cl` (configuration not stated): the pIC50 was 5.02.

Still in this test, the particulars now being: automated patch clamp current, at 30 µM (top of the series).
Take `CCCCC1CCC(C(=O)NCC(c2ccco2)N2CCOCC2)CC1` (configuration not stated): the “current change, negative = inhibition” value was “inactive”.
Still for that read-out and setting: then `CN1CCN(C(CNC(=O)CC(C)(C)C)c2cccs2)CC1` (configuration not stated), with “inactive”; and `COc1ccccc1C(=O)NCC(c1cccs1)N1CCOCC1` (configuration not stated), with “inactive”; and `Cc1ccc(C(CNC(=O)C2(C)CC2(Cl)Cl)N2CCOCC2)o1` (configuration not stated), with “inactive”.
Same read-out and setting: the result for `CC(C)(C)c1ccc(OCCC(=O)NCC(c2cccs2)N2CCOCC2)cc1` (configuration not stated) reads “inactive”.
As for `CC(C)(C)C1CCC(C(=O)NCC(c2cccs2)N2CCOCC2)CC1` (configuration not stated), the “current change, negative = inhibition” value is “inactive”.
Still for that read-out and setting: the result for `CC(C)C(=O)NCC(c1cccs1)N1CCOCC1` (configuration not stated) reads “inactive”; that for `CC(C)(C)C(=O)NCC(c1cccs1)N1CCOCC1` (configuration not stated), “inactive”.
For `CC(C)CC(=O)NCC(c1cccs1)N1CCOCC1` (configuration not stated), the “current change, negative = inhibition” value was “inactive”.
Regarding `O=C(NCC(c1ccco1)N1CCOCC1)C1CCCCC1` (configuration not stated), the “current change, negative = inhibition” value is “inactive”.
The same measure, in the same setting: then `Cc1ccc(OCC(=O)NCC(c2cccs2)N2CCOCC2)cc1` (configuration not stated), with “inactive”; and `CCCCC1CCC(C(=O)NC[C@@H](c2ccco2)N2CCOCC2)CC1` (some centres not stated), with “inactive”.
Same read-out and setting: then `Cc1ccc(C(CNC(=O)C2CCC2)N2CCOCC2)o1` (configuration not stated), with “inactive”; and `CN1CCN(C(CNC(=O)C23CC4CC(CC(C4)C2)C3)c2cccs2)CC1` (configuration not stated), with “inactive”.
Same read-out and setting: then `O=C(NCC(c1ccco1)N1CCOCC1)C1CC1` (configuration not stated), with “inactive”; and `Cc1ccc(OCCC(=O)NCC(c2cccs2)N2CCOCC2)cc1` (configuration not stated), with “inactive”; and `CCC(CC)C(=O)NCC(c1ccco1)N1CCOCC1` (configuration not stated), with “inactive”.
